Test results: ChEMBL document CHEMBL1144738, “Cytotoxic diterpenoids and sesquiterpenoids from Pteris multifida” (J Nat Prod, 2008)

Key:
[1] = tested on: HepG2; assay: Cytotoxicity against human HepG2 cells by SRB method; assay type: functional, cell-based
Method in brief: (§1)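 Adherent cells were grown in RPMI1640 with 10% FBS, 100 U/mL penicillin and 100 U/mL streptomycin, then plated and incubated for 24 h. They were exposed to test compounds at 10^-2 to 10^2 µM for 72 h. Growth inhibition was read by sulforhodamine B (SRB) staining and expressed as IC50, the mean of triplicate points. Adriamycin and taxotere were positive controls.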

[2] = tested on: LoVo; assay: Cytotoxicity against human LoVo cells by SRB method; assay type: functional, cell-based; method in brief: as §1
[3] = tested on: K562; assay: Cytotoxicity against human K562 cells by WST-1 method
[4] = tested on: KB; assay: Cytotoxicity against human KB cells by SRB method; assay type: functional, cell-based; method in brief: as §1

| Compound | IC50 [1] | IC50 [2] | IC50 [3] | IC50 [4] |
| --- | --- | --- | --- | --- |
| C=C1[C@@H]2CC[C@H]3[C@]4(C)C[C@H](O)C[C@](C)(CO)[C@H]4CC[C@]3(C2)[C@H]1O | > 100 µM | 20.3 µM | > 100 µM | 26.4 µM |
| Cc1cc2c(c(C)c1CCO)C(=O)[C@H](C)[C@@H]2O[C@@H]1O[C@H](CO)[C@@H](OC(=O)/C=C/c2ccc(O)cc2)[C@H](O)[C@H]1O | 9.26 µM | > 400 µM | 9.57 µM | 23.8 µM |
| Cc1cc2c(c(C)c1CCO)C(=O)[C@@H](C)[C@@H]2O[C@@H]1O[C@H](CO)[C@@H](OC(=O)/C=C/c2ccc(O)cc2)[C@H](O)[C@H]1O | 8.69 µM | 11.3 µM | 10.6 µM | 14.2 µM |
| C=C1[C@@H]2CC[C@H]3[C@]4(C)C[C@H](O)C[C@](C)(CO)[C@H]4CC[C@]3([C@@H]2O)[C@H]1O | > 100 µM | 76.3 µM | > 100 µM | 69.6 µM |
| COc1cccc2c1C(=O)c1c(O)c3c(c(O)c1C2=O)C[C@@](O)(C(=O)CO)C[C@@H]3O[C@H]1C[C@H](N)[C@H](O)[C@H](C)O1 [DOXORUBICIN] | 0.06 µM | > 400 µM | 0.09 µM | > 400 µM |
| CC1(C)C[C@@H](O)C[C@]2(C)[C@@H]1[C@H](O)C[C@@]13C[C@@H](CC[C@H]12)[C@@](O)(CO)C3 | 82.4 µM | 91.7 µM | 81.9 µM | 53.7 µM |
| CC(=O)O[C@@]12CO[C@@H]1C[C@H](O)[C@@]1(C)C(=O)[C@H](O)C3=C(C)[C@@H](OC(=O)[C@H](O)[C@@H](NC(=O)OC(C)(C)C)c4ccccc4)C[C@@](O)([C@@H](OC(=O)c4ccccc4)[C@H]21)C3(C)C [DOCETAXEL] |  | 0.00197 µM |  | 0.00114 µM |
| Cc1cc2c(c(C)c1CCO[C@@H]1O[C@H](CO)[C@@H](OC(=O)/C=C/c3ccc(O)cc3)[C@H](O)[C@H]1O)C(=O)[C@H](C)C2 | > 100 µM | > 400 µM | 64.6 µM | 45.3 µM |
